From PubChem
Sampled rows, rich in hits. Any-hit rate of the full collection: about 5.8%.
IDH1 R132H inh: blocks human IDH1 R132H reductase activity. diaphorase/resazurin fluorescence, 60 min. O75874. inhibition, % at 10 µM. actives 0.18% (n = 70,000). AID 624101; in the data active means inhibition above about 34%; inconclusive means no clear call, values can overlap the other calls; inactive means below about 11%;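 further: 0% = DMSO and 100% = no enzyme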
Target sequence (O75874 whole entry R132H): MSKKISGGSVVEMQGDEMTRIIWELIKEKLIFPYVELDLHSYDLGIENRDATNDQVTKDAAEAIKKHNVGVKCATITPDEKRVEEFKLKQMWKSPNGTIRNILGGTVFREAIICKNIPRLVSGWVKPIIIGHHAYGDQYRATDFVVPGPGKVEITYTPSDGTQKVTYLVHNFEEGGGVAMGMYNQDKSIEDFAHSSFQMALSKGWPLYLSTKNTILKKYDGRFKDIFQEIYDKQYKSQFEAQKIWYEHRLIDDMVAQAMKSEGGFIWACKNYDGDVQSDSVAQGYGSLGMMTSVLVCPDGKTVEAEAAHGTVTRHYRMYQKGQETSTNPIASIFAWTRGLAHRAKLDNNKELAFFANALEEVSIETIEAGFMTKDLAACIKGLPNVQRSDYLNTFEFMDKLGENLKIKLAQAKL
KDM4C inh: inhibitors of human demethylase GASC-1 KDM4C. actives 0.15% (n = 96,000). inhibition, % at 12.5 µM. Q9H3R0. GST-KDM4C 2-372, H3K9me3 peptide, LANCE TR-FRET. AID 720574;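 active means mean replicate inhibition above about 25%, with at least 55% of replicates also reaching it, limit read from the data, passing the limit was not always enough; inconclusive means only one of those two conditions met; inactive means neither condition met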
Target sequence (Q9H3R0 2-372 limits assumed): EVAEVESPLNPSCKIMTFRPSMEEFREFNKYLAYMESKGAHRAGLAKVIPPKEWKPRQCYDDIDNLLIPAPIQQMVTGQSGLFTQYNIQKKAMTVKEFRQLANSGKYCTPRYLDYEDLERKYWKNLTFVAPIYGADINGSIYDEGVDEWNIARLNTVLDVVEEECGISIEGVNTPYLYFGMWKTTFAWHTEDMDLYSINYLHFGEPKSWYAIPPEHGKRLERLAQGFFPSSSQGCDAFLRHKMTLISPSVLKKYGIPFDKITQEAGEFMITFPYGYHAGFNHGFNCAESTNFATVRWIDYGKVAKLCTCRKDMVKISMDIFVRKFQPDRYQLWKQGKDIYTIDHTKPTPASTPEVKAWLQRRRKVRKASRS
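System: N-terminal GST-fused human GASC-1 (KDM4C) fragment, residues 2-372; amount: enzyme final amount 10 nM; incubation: reaction 30 min RT, detection step 1 h RT; medium: HEPES buffer, pH 7.5, plus ascorbate; technique: LANCE TR-FRET, Eu antibody, ULight-streptavidin, EDTA, ex 340 nm, em 618/671 nm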
Pf Dd2 growth: P. falciparum Dd2 growth inhibition; activity change, % at 10 µM; SYBR Green, 72 h; hits give low values; actives 2.3% (n = 94,000); in the data active means activity change below about -80%; inconclusive means no clear call, values can overlap the other calls
T cruzi growth-1: blocks T. cruzi growth in NIH3T3 culture. T. cruzi beta-gal in NIH3T3, GalScreen luminescence, 90 h. inhibition, % at 8.34 µM. actives 5.9% (n = 77,000). AID 624255;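 active means mean inhibition above about 93%, with at least 55% of replicates each passing it, limit read from the data, passing the limit was not always enough; inconclusive means only one of those two conditions holds; inactive means neither condition holds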
T cruzi growth-2: Trypanosoma cruzi proliferation inhibition; T. cruzi beta-gal in NIH3T3, GalScreen luminescence, 90 h; shares compounds with T cruzi growth-1; inhibition, % at 8.35 µM; actives 72% (n = 5,600);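 active means mean replicate inhibition above about 95% and at least 55% of replicates individually reaching it, limit read from the data; inconclusive means only one of the two criteria is met; inactive means neither criterion is met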
T cruzi growth-3: Trypanosoma cruzi proliferation inhibition. actives 21% (n = 5,600). T. cruzi beta-gal in NIH3T3, GalScreen luminescence, 90 h. shares compounds with T cruzi growth-1. inhibition, % at 2.09 µM;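 active means mean inhibition above about 95%, with at least 55% of replicates also reaching it, limit read from the data; inconclusive means meets just one of the two conditions; inactive means meets neither condition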;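 further: plate controls were neutral control median for no effect and positive control median for full effect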
3T3 cytotox: cytotoxicity in mouse NIH/3T3 fibroblasts; shares compounds with T cruzi growth-1; NIH/3T3 viability, CellTiter-Glo ATP luminescence, 90 h; cytotoxicity (signal decrease), % at 8.35 µM; actives 14% (n = 5,600); AID 651742;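 active means mean signal decrease across replicates above about 35% based on untreated-well scatter, with enough replicates individually passing, limit read from the data; inconclusive means no rule stated though some were filed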;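 further: 0% = median of neutral control wells and 100% = median of positive control wells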
NIH3T3 tox 2: kills mouse NIH/3T3 fibroblasts; shares compounds with T cruzi growth-1; NIH/3T3 viability, CellTiter-Glo ATP luminescence, 90 h; inhibition, % at 24.9 µM; actives 56% (n = 5,600);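 active means mean loss of cell viability signal at or above a set limit, and enough replicates individually reaching it; inconclusive means meets only the mean limit or only the replicate share; inactive means meets neither condition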;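 further: 0% = median of neutral control wells and 100% = median of positive control wells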
The depositor's hits bear a star; ? = inconclusive; nt = not tested or not shown.

SMILES	IDH1 R132H inh	KDM4C inh	Pf Dd2 growth	T cruzi growth-1	T cruzi growth-2	T cruzi growth-3	3T3 cytotox	NIH3T3 tox 2
C/C=C/c1cnc2c(c1)C(=O)N([C@@H](C)CO)C[C@@H](C)[C@@H](CN(C)S(=O)(=O)c1ccc(F)cc1)O2	2.3	0.8	4.4	35.3	nt	nt	nt	nt
CO[C@H](CN(C)S(=O)(=O)c1cccc(Cl)c1)[C@H](C)CN([C@H](C)CO)S(=O)(=O)c1cccc(Cl)c1	-0.6	-0.7	-34.5	101.0*	113.3*	71.5	?	60.0*
C[C@@H]1CN([C@H](C)CO)C(=O)c2cc(-c3ccccc3)cnc2O[C@H]1CN(C)C	1.7	3.5	4.3	?	100.0*	-25.6	4.7	20.4
CCCNC(=O)N1[C@H](CNC(C)=O)[C@@H](c2ccc(-c3ccccc3)cc2)[C@@H]1CO	nt	-0.8	-1.8	109.7*	28.9	-28.6	-8.2	13.7
O=C(c1cccnc1)N1C[C@H]2[C@@H](c3ccccc31)[C@@H](CO)N2C(=O)Nc1ccccc1Cl	nt	-0.3	-9.6	-0.7	nt	nt	nt	nt
Cc1noc(C)c1NC(=O)N(C)C[C@H]1Oc2ncc(C#CCC(C)C)cc2C(=O)N([C@@H](C)CO)C[C@@H]1C	nt	-1.1	0.6	69.5	nt	nt	nt	nt
CCC(=O)Nc1ccc2c(c1)C(=O)N(C)C[C@H](OC)[C@@H](C)CN(Cc1ccccc1OC)[C@@H](C)CO2	-0.4	0.8	nt	-13.5	nt	nt	nt	nt
N#C[C@@H]1N[C@H](CO)[C@H]1c1ccc(-c2ccccc2F)cc1	nt	0.7	35.0	101.6*	52.8	32.9	-2.7	17.3
OC[C@@H]1[C@H](c2ccc(C#Cc3ccccc3F)cc2)[C@H]2CN(CC3CCOCC3)CCCCN12	nt	-1.2	-52.4	105.6*	101.1*	109.6*	39.7*	103.7*
N#Cc1ccc(-c2ccc3c(c2)[C@H]2[C@H](CCN2S(=O)(=O)c2cccc(F)c2)[C@H](CO)N3)cc1	nt	-2.1	-9.4	13.0	nt	nt	nt	nt
CC(C)CC#Cc1ccc2c(c1)O[C@H](CN(C)C(=O)C1CCCCC1)[C@@H](C)CN([C@H](C)CO)S2(=O)=O	-0.1	11.6	-38.9	117.7*	105.6*	107.3*	13.2	104.6*
C[C@@H]1CN([C@@H](C)CO)S(=O)(=O)c2ccc(-c3ccncc3)cc2O[C@@H]1CN(C)Cc1ccncc1	20.2	1.3	9.4	105.3*	99.9*	67.9	35.9*	64.8*
C[C@H](CO)N1C[C@H](C)[C@H](CN(C)C(=O)c2ccc3c(c2)OCO3)Oc2ncc(C#Cc3ccccc3F)cc2C1=O	nt	-0.3	-73.5	56.3	nt	nt	nt	nt
Cc1ccc(S(=O)(=O)N(C)C[C@H]2OCCCC[C@H](C)Oc3ccc(NC(=O)Nc4ccccc4)cc3C(=O)N([C@@H](C)CO)C[C@@H]2C)cc1	1.2	6.1	-83.4*	111.5*	101.5*	107.1*	-23.6	2.6
C[C@@H]1CN([C@@H](C)CO)S(=O)(=O)c2ccc(C#Cc3ccccc3F)cc2O[C@H]1CN(C)C(=O)Cc1cccnc1	5.0	-2.8	-42.7	96.2*	104.2*	36.3	33.6	72.7*
CC(C)NC(=O)Nc1ccc2c(c1)CC(=O)N([C@H](C)CO)C[C@H](C)[C@H](CN(C)Cc1ccncc1)O2	-1.0	1.8	-1.9	nt	nt	nt	nt	nt
C[C@H]1CN([C@@H](C)CO)C(=O)Cc2cc(N(C)C)ccc2O[C@@H]1CN(C)Cc1ccc2c(c1)OCO2	0.0	6.6	-2.1	107.2*	101.3*	63.0	1.2	11.5
O=C(c1cccc(F)c1)N1CCCCN2[C@H](CO)[C@H](c3ccc(/C=C/c4ccccc4)cc3)[C@H]2C1	nt	-3.9	-57.8	111.2*	102.0*	81.1	91.2*	104.1*
C[C@H](O)C#Cc1ccc([C@H]2[C@H]3CN(C(=O)c4ccc(F)cc4)CCCCN3[C@H]2CO)cc1	nt	-1.1	5.1	27.0	nt	nt	nt	nt
C[C@H]1CN([C@@H](C)CO)C(=O)c2cc(NC(=O)Cc3cn(C)c4ccccc34)ccc2O[C@H]1CN(C)C(=O)Nc1ccccc1	-18.5	-3.0	-28.5	4.8	nt	nt	nt	nt
C[C@H](CO)N1C[C@H](C)[C@H](CN(C)Cc2ccc(C(=O)Nc3ccccc3N)cc2)Oc2c(NC(=O)Nc3ccc(F)cc3)cccc2C1=O	0.6	0.8	-79.1	nt	nt	nt	nt	nt
O=S(=O)(Cc1ccccc1)N1CCCCN2[C@H](C1)[C@@H](c1ccc(-c3ccc(F)cc3)cc1)[C@@H]2CO	nt	-3.1	1.3	86.3	nt	nt	nt	nt
O=C(N[C@@H]1C=C[C@@H](CC(=O)N2CCN(c3ccccc3)CC2)O[C@@H]1CO)c1ccncc1	-0.1	7.6	11.0	1.3	nt	nt	nt	nt
CN1c2ccc(-c3cccc(C#N)c3)cc2[C@@H]2[C@@H](CCN2S(=O)(=O)c2ccccc2)[C@H]1CO	nt	0.6	-5.1	97.0*	98.2*	108.5*	52.5*	76.4*
COc1cccc(-c2ccc3c(c2)O[C@@H](CN(C)Cc2cccnc2)[C@@H](C)CN([C@@H](C)CO)S3(=O)=O)c1	5.3	0.3	-28.2	95.2*	?	71.7	15.6	53.1*
SMILES	IDH1 R132H inh	KDM4C inh	Pf Dd2 growth	T cruzi growth-1	T cruzi growth-2	T cruzi growth-3	3T3 cytotox	NIH3T3 tox 2
C[C@@H]1CN([C@@H](C)CO)C(=O)c2cc(NC(=O)CCCN(C)C)ccc2O[C@H]1CN(C)CC1CCCCC1	nt	2.0	19.3	-19.4	nt	nt	nt	nt
C[C@@H]1CN([C@H](C)CO)C(=O)c2cc(NC(=O)Nc3cccc4ccccc34)ccc2O[C@@H](C)CCCCO[C@@H]1CN(C)C(=O)Cc1ccccc1	3.1	-0.8	?	43.6	nt	nt	nt	nt
COCC(=O)Nc1ccc2c(c1)[C@H]1C[C@H](CC(=O)NCc3ccccc3OC)O[C@@H](CO)[C@H]1O2	-1.2	1.2	0.2	100.7*	3.1	-0.3	-8.4	-12.0
COc1ccc(S(=O)(=O)N(C)C[C@H]2Oc3ccc(NC(=O)Nc4ccc(C(F)(F)F)cc4)cc3C(=O)N([C@H](C)CO)C[C@H]2C)cc1	0.1	-2.8	-17.6	?	102.9*	25.1	41.9*	50.7*
CO[C@@H]1CC[C@H]2CCOc3ccc(C#N)cc3C(=O)N(C)[C@@H](C)C(=O)N(C)C[C@H]1O2	nt	-1.5	nt	-3.2	nt	nt	nt	nt
O=C(Nc1cc(F)ccc1F)N1CC(=O)N2[C@H](CO)[C@@H](c3ccc(/C=C/c4ccccc4)cc3)[C@H]2C1	nt	-1.6	3.4	nt	nt	nt	nt	nt
Cc1cccc(-c2ccc([C@@H]3[C@H](CO)N4CCCCN(C(=O)c5cccnc5)C[C@@H]34)cc2)c1	nt	17.1	17.7	105.1*	65.9	5.7	23.4	35.5*
Cc1ccccc1S(=O)(=O)N1CCCCN2[C@H](C1)[C@H](c1ccc(-c3cccc(F)c3)cc1)[C@@H]2CO	nt	-1.2	-33.1	103.0*	102.7*	105.6*	-11.9	56.6*
O=C(Cc1ccccn1)N[C@@H]1CC[C@H](CC(=O)N2CCCCC2)O[C@@H]1CO	0.2	6.7	-1.1	-28.4	nt	nt	nt	nt
